The target in series [1] is T1, Muscarinic acetylcholine receptor M2 (Homo sapiens) (UniProt P08172).
T1 sequence (whole entry): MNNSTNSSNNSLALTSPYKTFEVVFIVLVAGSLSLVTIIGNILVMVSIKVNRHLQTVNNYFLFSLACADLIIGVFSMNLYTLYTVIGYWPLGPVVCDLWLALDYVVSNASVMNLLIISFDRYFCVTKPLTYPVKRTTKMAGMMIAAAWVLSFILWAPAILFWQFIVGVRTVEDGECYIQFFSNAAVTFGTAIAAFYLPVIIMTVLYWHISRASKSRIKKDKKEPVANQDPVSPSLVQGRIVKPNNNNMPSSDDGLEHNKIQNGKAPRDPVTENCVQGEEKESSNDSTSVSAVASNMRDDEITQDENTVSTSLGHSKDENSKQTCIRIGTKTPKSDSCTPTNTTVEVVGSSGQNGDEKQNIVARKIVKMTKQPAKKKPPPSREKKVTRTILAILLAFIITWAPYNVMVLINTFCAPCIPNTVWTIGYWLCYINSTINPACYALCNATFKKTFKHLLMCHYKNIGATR
The series is described as follows: Binding affinity to human muscarinic acetylcholine receptor M2 expressed in CHOK9 cells assessed as dissociation half life after 105 mins by liquid scintillation counting assay. It counts as cell-based. Conditions: tested as the 3H-labelled form.

Series [2] has as its target T1, Muscarinic acetylcholine receptor M2 (Homo sapiens). The series is described as follows: (§1) Competitive antagonist activity at human muscarinic acetylcholine receptor M2 expressed in HEK293 cells coexpressing HA tagged Galpha-protein qi5 assessed as inhibition of 1 uM carbachol-induced IP1 accumulation preincubated for 30 mins followed by carbachol addition measured after 1 hr by HTRF assay. It counts as functional, cell-based. In outline: (§2)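 HEK-293 transiently cotransfected with human M2R and Gαqi5-HA. Cells preincubated 30 min with antagonist, then carbachol added (final 0.1, 0.3, 1 or 10 μM), 1 h at 37 °C. IP1 detected by HTRF (620/670 nm emission, 330 nm excitation). At least four independent experiments, each in duplicate.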
Background: TR-FRET usually uses a lanthanide donor and a delayed reading to cut background.

Series [3] addresses T2, Muscarinic acetylcholine receptor M2 (Homo sapiens, UniProt P08172).
T2 sequence (P08172 whole entry): T1 sequence (whole entry)
The description is as §1. It counts as functional, cell-based. In outline:
as §2

Series [4] addresses T1, Muscarinic acetylcholine receptor M2 (Homo sapiens). The series is described as follows: Agonist activity at human muscarinic acetylcholine receptor M2 expressed in HEK293 cells coexpressing HA tagged Galpha-protein qi5 assessed as induction of IP1 accumulation measured after 1 hr by HTRF assay. It counts as functional, cell-based. In outline: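 HEK-293 transiently cotransfected with human M2R and Gαqi5-HA, seeded 24 h before assay (10000 cells/well). Compounds in stimulation buffer (1 pM–100 μM final) 1 h at 37 °C; IP1 read by HTRF (620/670 nm, excitation 330 nm) after 60 min with detection reagents at rt. Duplicate, three experiments, carbachol as reference.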

Series [5] has as its target T3, Muscarinic acetylcholine receptor M1 (Homo sapiens, UniProt P11229).
T3 sequence (P11229 whole entry): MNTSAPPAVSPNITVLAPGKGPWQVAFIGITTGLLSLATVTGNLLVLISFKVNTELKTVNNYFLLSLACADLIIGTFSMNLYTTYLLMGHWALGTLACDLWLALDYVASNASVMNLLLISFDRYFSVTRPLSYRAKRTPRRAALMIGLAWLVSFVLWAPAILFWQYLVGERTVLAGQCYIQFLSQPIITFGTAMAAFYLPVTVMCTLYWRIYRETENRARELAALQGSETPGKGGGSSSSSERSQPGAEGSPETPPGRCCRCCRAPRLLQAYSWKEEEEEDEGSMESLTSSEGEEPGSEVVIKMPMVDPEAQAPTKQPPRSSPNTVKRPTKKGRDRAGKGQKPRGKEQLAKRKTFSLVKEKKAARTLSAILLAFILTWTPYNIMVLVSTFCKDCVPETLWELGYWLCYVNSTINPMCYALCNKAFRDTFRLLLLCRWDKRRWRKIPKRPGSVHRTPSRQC
The series is described as follows: Displacement of [3H]NMS from human muscarinic acetylcholine receptor M1 expressed in CHOK9 cells after 3 hrs by liquid scintillation counting assay. It counts as cell-based. Background: Displacement assays read how much labelled ligand stays bound in the presence of the test substance.

Series [6] has as its target T1, Muscarinic acetylcholine receptor M2 (Homo sapiens). Put plainly: Binding affinity to human muscarinic acetylcholine receptor M2 expressed in live adherent CHOK9 cells after 2 hrs by liquid scintillation counting assay. It counts as cell-based. Particulars: tested as the 3H-labelled form. In outline:
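Live adherent CHO-hM2 cells in L15 medium with 1% BSA, 23 ± 1 °C, 2 h incubation. Competition at 2 nM radioligand; additional 4, 8, 15 and 30 nM in W84 experiments. […] Saturation data fitted one-site; competition by four-parameter logistic fits; at least three experiments in triplicate.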

For series [7] the target is unchanged. Put plainly: (§3) Competitive antagonist activity at human muscarinic acetylcholine receptor M2 expressed in HEK293 cells coexpressing HA tagged Galpha-protein qi5 assessed as inhibition of 0.1 uM carbachol-induced IP1 accumulation preincubated for 30 mins followed by carbachol addition measured after 1 hr by HTRF assay. It is filed as functional, cell-based. In outline:
as §2

Series [8] deals with T2, Muscarinic acetylcholine receptor M2. The series is described as §3. It is filed as functional, cell-based. In outline: as §2
A short description of series [9]: Chemical stability of the compound in PBS buffer at pH 7.4 after 48 hrs by HPLC analysis. Conditions: pH 7.4, 48 h. It counts as physicochemical. Put shortly:
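Compound at 100 μM final (from 10 mM stock) in PBS pH 7.4 at 22 ± 1 °C; samples taken at 0, 24 and 48 h, mixed with acetonitrile/1% aq TFA 2:8, analysed by RP-HPLC at 220 nm.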

In series [10] the target is T2, Muscarinic acetylcholine receptor M2. The series is described as follows: Displacement of [3H]NMS from human muscarinic acetylcholine receptor M2 expressed in CHOK9 cells after 3 hrs by liquid scintillation counting assay. It is filed as cell-based. Particulars: read-out: pKi (converted).
Series [11] addresses T1, Muscarinic acetylcholine receptor M2 (Homo sapiens). The series is described as follows: Antagonist activity at human muscarinic acetylcholine receptor M2 expressed in HEK293 cells coexpressing HA tagged Galpha-protein qi5 assessed as inhibition of 0.3 uM carbachol-induced IP1 accumulation preincubated for 30 mins followed by carbachol addition measured after 1 hr by HTRF assay. It counts as functional, cell-based. Put shortly: as §2

Activity calls are given as the source filed them. No cut-off for these calls is given here.

As a reminder, the IC50 is the concentration that inhibits the measured activity by half. A word on the pKb: it is the Kb on a negative log10 scale, so that one unit is a factor of ten. For `CCC(=O)NCc1cc(C(=O)NCCNC(=O)CCc2cn(CCCCC3CCN(CC(=O)N4c5ccccc5NC(=O)c5ccccc54)CC3)cn2)cc(C(=O)NCCNC(=O)CCc2cn(CCCCC3CCN(CC(=O)N4c5ccccc5NC(=O)c5ccccc54)CC3)cn2)c1.O=C(O)C(F)(F)F.O=C(O)C(F)(F)F.O=C(O)C(F)(F)F.O=C(O)C(F)(F)F`, the T1/2 in series [1] stood at 1.1 h. Moreover, the inhibition result in series [2], in series [7] and in series [11] was “Dose-dependent effect” throughout. Moreover, the results for the IC50 in series [3] and in series [8] were 174 nM and 16.6 nM, respectively. In addition, the outcome in series [4] was inactive. Also, the Ki in series [5] is 1.51 nM; in series [10], 0.407 nM. In addition, in series [6], the Bmax (disintegrations/minute) amounted to 1200. Moreover, in series [9], the Stability result is “Stable”. Besides, the pKb in [11] amounted to 7.36.

(Values after ChEMBL document CHEMBL4049434, “Radiolabeled Dibenzodiazepinone-Type Antagonists Give Evidence of Dualsteric Binding at the M2 Muscarinic Acetylcholine Receptor” (J Med Chem, 2017).)
